According to ChEMBL document CHEMBL3120090, “High-affinity recognition of HIV-1 frameshift-stimulating RNA alters frameshifting in vitro and interferes with HIV-1 infectivity” (J Med Chem, 2014):
pKd: −log10 of the molar value. Calls of active or inactive are those of the source. The calls are words filed in the database; no cut-off is given here.

Columns and labels:
[1] = Cytotoxicity against HEK293FT cells assessed as cell viability at >10 uM after 24 hrs by WST-1 assay; format: cell-based; details: human
Outline: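 HEK293FT cells at 80% confluence in DMEM/10% FBS exposed to compound (up to 0.5 mM) or a water control, in triplicate, for 24 h at 37 °C. WST-1 reagent then added for 2 h. Absorbance at 450 minus 690 nm, blank-corrected, plotted against concentration. Error is SD of three measurements.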

[2] = Cellular uptake in nucleus of HEK293FT cells at 50 uM measured for 12 hrs by fluorescence microscopy; format: ADME, cell-based; details: human
[3] = Cellular uptake in cytoplasm of HEK293FT cells at 50 uM measured for 12 hrs by fluorescence microscopy; format: ADME, cell-based; details: human
[4] = system: Human immunodeficiency virus 1; assay: Binding affinity to HIV-1 FSS RNA in HBS buffer at pH 7.4 assessed as association rate by surface plasmon resonance analysis
Outline: (§1)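 RNA captured on SPR chips at low (~300 RU) and high (~1200 RU) density, each measured once. Compound flowed in HBS (0.01 M HEPES, 0.150 M NaCl, pH 7.4) at 60 μL/min over at least five concentrations, each injected at least twice. A 20 s 0.5 or 1 M NaCl pulse regenerated the chip where needed. Reference-subtracted, blank-corrected sensorgrams (association plus dissociation) were globally fit to 1:1 Langmuir; error is standard error of the fit.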

[5] = system: HEK293FT; assay: Binding affinity to HTLV-2 FSS RNA transfected in HEK293FT cells at 1 to 50 uM after 36 hrs by Renilla/firefly luciferase reporter gene assay; format: cell-based; details: Human T-lymphotropic virus 2
Outline: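 HEK293FT cells transiently transfected with pDualHTLV-2(−1) (Fluc made only via −1 frameshift at the HTLV-2 site) and treated 5 h later with compound (0–50 μM) in triplicate for 36 h at 37 °C. Fluc/Rluc ratio from lysate, relative to untreated transfected cells. Error is SEM.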

[6] = Binding affinity to HIV-1 FSS RNA in HBS buffer at pH 7.4 by surface plasmon resonance analysis; design: species or system Human immunodeficiency virus 1; details: read-out: Kd; outline: as §1
[7] = system: HEK293FT; assay: Binding affinity to HIV-1 FSS RNA transfected in HEK293FT cells after 36 hrs by Renilla/firefly luciferase reporter gene assay; format: cell-based; details: Human immunodeficiency virus 1
Outline: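 HEK293FT cells (1.5 × 10^4/well) transiently transfected with pDualHIV(−1) or in-frame pDualHIV(0) Rluc–FSS–Fluc plasmid (0.2 μg). Compound (0–50 μM) added 5 h later, in triplicate, for 36 h at 37 °C. Fluc/Rluc ratio from lysate, expressed relative to untreated transfected cells (100%). Error is SEM.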

[8] = Binding affinity to HIV-1 FSS RNA in HBS buffer at pH 7.4 assessed as dissociation rate by surface plasmon resonance analysis; design: species or system Human immunodeficiency virus 1; outline: as §1
[9] = system: Human T-lymphotropic virus 2; assay: Binding affinity to HTLV-2 FSS RNA up to 3 uM by surface plasmon resonance analysis
[10] = Binding affinity to HIV-1 FSS RNA after 10 mins by fluorescence titration analysis; design: species or system Human immunodeficiency virus 1
Outline: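 Solution fluorescence titration in 20 mM HEPES, 150 mM NaCl. Compound at 1 μM, titrated with unlabeled HIV-1 FSS RNA (10 μM stock), FSS DNA or yeast tRNA (40 μM stocks). 10 min equilibration after each addition. Quenching of benzo[g]quinoline fluorescence read in triplicate 1 min apart, corrected for dilution; KD from saturable quenching. Error is SD.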

SMILES | Activity [1] | Drug uptake [2] | Drug uptake [3] | Ka [4] | Activity [5] | pKd [6] | Activity [7] [%] | Dissociation rate constant (koff) [8] | Activity [9] | pKd [10]
CCc1nc2cc3ccccc3cc2cc1C(=O)N[C@@H](CSSC[C@H](NC(=O)c1cc2cc3ccccc3cc2nc1CC)C(=O)N1CCC[C@H]1C(=O)N[C@@H](Cc1ccccc1)C(=O)NCCCN)C(=O)N1CCC[C@H]1C(=O)N[C@@H](Cc1ccccc1)C(=O)NCCCN | Toxic | Active | Active | 1.07 ×10⁴ /M/s | inactive | 6.13 | 25 | 7.92 ×10⁻³ /s |  | 
CCc1nc2cc3ccccc3cc2cc1C(=O)N[C@@H](C/C=C/C[C@H](N)C(=O)N1CCC[C@H]1C(=O)N[C@@H](Cc1ccccc1)C(=O)NCCCN)C(=O)N1CCC[C@H]1C(=O)N[C@@H](Cc1ccccc1)C(=O)NCCCN |  |  |  | 7.71 ×10³ /M/s |  | 4.68 |  | 1.63 ×10⁻¹ /s | inactive | 
NCCCNC(=O)[C@H](Cc1ccccc1)NC(=O)[C@@H]1CCCN1C(=O)[C@@H](N)C/C=C\C[C@H](N)C(=O)N1CCC[C@H]1C(=O)N[C@@H](Cc1ccccc1)C(=O)NCCCN |  |  |  |  |  |  |  |  | inactive | 
C=CC[C@H](NC(=O)c1cc2cc3ccccc3cc2nc1CC)C(=O)N1CCC[C@H]1C(=O)N[C@@H](Cc1ccccc1)C(=O)NCCCN |  |  |  | 1.16 ×10³ /M/s |  | 4.71 |  | 2.25 ×10⁻² /s | inactive | 6.39
CCc1nc2ccccc2cc1C(=O)N[C@@H](C/C=C/C[C@H](NC(=O)c1cc2ccccc2nc1CC)C(=O)N1CCC[C@H]1C(=O)N[C@@H](Cc1ccccc1)C(=O)NCCCN)C(=O)N1CCC[C@H]1C(=O)N[C@@H](Cc1ccccc1)C(=O)NCCCN |  |  |  | 1.62 ×10³ /M/s |  | 5.33 |  | 7.5 ×10⁻³ /s |  | 
CCc1nc2cc3ccccc3cc2cc1C(=O)N[C@@H](C/C=C\C[C@H](N)C(=O)N1CCC[C@H]1C(=O)N[C@@H](Cc1ccccc1)C(=O)NCCCN)C(=O)N1CCC[C@H]1C(=O)N[C@@H](Cc1ccccc1)C(=O)NCCCN |  |  |  | 4.58 ×10³ /M/s |  | 5.56 |  | 1.21 ×10⁻² /s | inactive | 
